The test deals with NAD-dependent histone deacetylase SIR2 (Saccharomyces cerevisiae S288c) (UniProt P06700). Nature of the test: Inhibition of yeast TEL::-URA3 Sir2 assessed as growth inhibition of yeast at 50 uM after 24 to 48 hrs. The essentials: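 Yeast cell-based reporter silencing screen for Sir2, the yeast homologue of SIRT1. Strain TEL::URA3 (MATα ura3-52 lys2-801 ade2-101 trpΔ63 his3Δ200 leu2-Δ1 TEL adh4::URA3) carries URA3 inserted at a telomeric locus, where Sir2 silences it. Inhibition was scored as inhibition of growth of this strain in the presence of 5-fluoroorotic acid. Compounds were tested at 50 µM, with splitomicin as the reference inhibitor.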
Sequence of NAD-dependent histone deacetylase SIR2 (Saccharomyces cerevisiae S288c) (P06700 whole entry): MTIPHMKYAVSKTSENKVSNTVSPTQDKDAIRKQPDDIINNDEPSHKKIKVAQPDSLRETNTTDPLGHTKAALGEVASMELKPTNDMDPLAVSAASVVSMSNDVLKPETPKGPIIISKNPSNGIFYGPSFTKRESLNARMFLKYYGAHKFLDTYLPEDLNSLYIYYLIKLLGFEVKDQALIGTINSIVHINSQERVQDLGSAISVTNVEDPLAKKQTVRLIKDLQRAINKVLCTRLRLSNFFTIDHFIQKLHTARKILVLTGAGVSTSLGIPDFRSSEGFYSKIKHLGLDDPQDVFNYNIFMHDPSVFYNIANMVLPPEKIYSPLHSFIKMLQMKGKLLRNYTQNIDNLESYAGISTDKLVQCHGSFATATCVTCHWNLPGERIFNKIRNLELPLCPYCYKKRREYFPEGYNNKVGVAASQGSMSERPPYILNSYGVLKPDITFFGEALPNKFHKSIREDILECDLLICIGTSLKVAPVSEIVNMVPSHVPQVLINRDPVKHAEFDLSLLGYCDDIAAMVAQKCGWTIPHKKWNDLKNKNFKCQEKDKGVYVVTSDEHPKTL

Results on 15 compounds are retold here after ChEMBL document CHEMBL2331242, “Amberlite IR-120H catalyzed MCR: design, synthesis and crystal structure analysis of 1,8-dioxodecahydroacridines as potential inhibitors of sirtuins” (Bioorg Med Chem Lett, 2013).

The term inhibition denotes the drop in the measured response relative to a control, in per cent. For the compound `CCOC(=O)c1c(N2C3=C(C(=O)CC(C)(C)C3)C(c3cccs3)C3=C2CC(C)(C)CC3=O)sc2c1CCCC2`, the inhibition came out at 16.2%. For `CC1(C)CC(=O)C2=C(C1)N(c1ccc(C(F)(F)F)cc1)C1=C(C(=O)CC(C)(C)C1)C2c1cccc(O)c1` the value was 28.5%. Consider `CC1(C)CC(=O)C2=C(C1)N(c1ccc(I)cc1)C1=C(C(=O)CC(C)(C)C1)C2c1cccc([N+](=O)[O-])c1`, for which the inhibition worked out at 35.2%.

`CC1(C)CC(=O)C2=C(C1)N(c1ccc(F)cc1)C1=C(C(=O)CC(C)(C)C1)C2c1cccc(O)c1`: the inhibition came out at 33.5%. Next, `CC(=O)c1ccc(N2C3=C(C(=O)CC(C)(C)C3)C(c3cccc(O)c3)C3=C2CC(C)(C)CC3=O)cc1`: 12.8%; `CC1(C)CC(=O)C2=C(C1)N(c1ccc(I)cc1)C1=C(C(=O)CC(C)(C)C1)C2c1cccc(O)c1`: 41.1%. Take `CC1(C)CC(=O)C2=C(C1)N(c1ccc(Br)cc1)C1=C(C(=O)CC(C)(C)C1)C2c1ccc2ccccc2c1`: the inhibition came out at 10.6%. As to `CC1(C)CC(=O)C2=C(C1)N(c1ccccc1I)C1=C(C(=O)CC(C)(C)C1)C2c1cccc(O)c1`, the inhibition was determined as 23.7%.

With `CC1(C)CC(=O)C2=C(C1)N(c1ccc(Br)cc1)C1=C(C(=O)CC(C)(C)C1)C2c1cccc(O)c1`, the inhibition was 32.5%. On to `CC1(C)CC(=O)C2=C(C1)N(c1ccc(F)cc1)C1=C(C(=O)CC(C)(C)C1)C2c1cccc(F)c1`, for which the inhibition amounted to 28.4%. For `CC1(C)CC(=O)C2=C(C1)N(c1ccc(Cl)cc1)C1=C(C(=O)CC(C)(C)C1)C2c1cccc([N+](=O)[O-])c1`, the inhibition came to 29.2%. For `CC1(C)CC(=O)C2=C(C1)N(c1ccccc1)C1=C(C(=O)CC(C)(C)C1)C2c1ccccc1O` the value was 15.6%. For `CC1(C)CC(=O)C2=C(C1)N(c1ccc(I)cc1)C1=C(C(=O)CC(C)(C)C1)C2c1cccs1` the value was 13%; for `CC1(C)CC(=O)C2=C(C1)N(c1ccc(C#N)cc1)C1=C(C(=O)CC(C)(C)C1)C2c1cccc(O)c1`, 17.9%. For `Cc1ccc(N2C3=C(C(=O)CC(C)(C)C3)C(c3cccc(O)c3)C3=C2CC(C)(C)CC3=O)cc1` the value was 30.2%.
